Measured values taken from ChEMBL document CHEMBL5329156, “Discovery and development of novel substituted monohydrazides as potent antifungal agents” (RSC Med Chem, 2023).
The source made the active and inactive calls.

Tests used:
Candida duobushaemulonii [1] = assay: Antifungal activity against Candida duobushaemulonii AR Bank # 394 assessed as fungal growth inhibition by double dilution method; type: functional; conditions: Candidozyma duobushaemuli
In short: (§1)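 Broth microdilution after CLSI M27-A3/M38-A2 with minor changes. Single colony grown overnight in YPD at 35 °C, 200 rpm. Compound final range 0.06-31.3 µg/mL; incubated 48 h at 35 °C.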

[Candida] auris [2] = Antifungal activity against Candida auris AR Bank # 385 assessed as fungal growth inhibition by double dilution method; type: functional; conditions: Candidozyma auris; in short: as §1
[Candida] haemuloni [3] = Antifungal activity against Candida haemulonii AR Bank # 395 assessed as fungal growth inhibition by double dilution method; type: functional; conditions: Candidozyma haemuli; in short: as §1
Candida duobushaemulonii [4] = assay: Antifungal activity against Candida duobushaemulonii AR Bank # 392 assessed as fungal growth inhibition by double dilution method; type: functional; conditions: Candidozyma duobushaemuli; in short: as §1
Candida albicans [5] = assay: Antifungal activity against itraconazole/fluconazole resistant Candida albicans ATCC 90819 assessed as fungal growth inhibition by double dilution method; type: functional
In short: (§2)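 Broth microdilution after CLSI M27-A3/M38-A2 with minor modifications. A single colony was grown overnight in YPD at 35 °C with shaking at 200 rpm. Cells were mixed 1:1 with compound (final 0.06-31.3 µg/mL, from DMSO stocks) and incubated 48 h at 35 °C.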

HEK293 = assay: Cytotoxicity against human HEK-293 cells assessed as reduction in cell viability at 31.3 microg/ml; type: toxicity, cell-based; conditions: dose 31.3 µg/ml
In short: (§3)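 Cells in DMEM with 10% FBS and 1% Pen/Strep, seeded at 10,000 cells/well and held overnight at 37 °C, 5% CO2. Compounds added at final 31.3-0.12 µg/mL (0.05% DMSO vehicle) for 24 h. Resazurin then added for 6 h; fluorescence read at ex 560/em 590. Triton X-100 1% as positive control; values normalized to vehicle. Run in quadruplicate.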

Candida albicans [6] = assay: Antifungal activity against Candida albicans ATCC 64124 assessed as fungal growth inhibition by double dilution method; type: functional; in short: as §2
Nakaseomyces glabratus [7] = assay: Antifungal activity against Candida glabrata ATCC 22019 assessed as fungal growth inhibition by double dilution method; type: functional; in short: as §1
[Candida] haemuloni [8] = Antifungal activity against Candida haemulonii AR Bank # 393 assessed as fungal growth inhibition by double dilution method; type: functional; conditions: Candidozyma haemuli; in short: as §1
Pichia kudriavzevii [9] = assay: Antifungal activity against Pichia kudriavzevii ATCC 6258 assessed as fungal growth inhibition by double dilution method; type: functional; in short: as §1
Cryptococcus neoformans = assay: Antifungal activity against Cryptococcus neoformans ATCC MYA-895 assessed as fungal growth inhibition by double dilution method; type: functional; in short: as §1
Aspergillus fumigatus [10] = assay: Antifungal activity against Aspergillus fumigatus NRRL 163 assessed as fungal growth inhibition by double dilution method; type: functional
Kodamaea ohmeri = assay: Antifungal activity against Kodamaea ohmeri AR Bank # 396 assessed as fungal growth inhibition by double dilution method; type: functional; in short: as §1
Nakaseomyces glabratus [11] = assay: Antifungal activity against Candida glabrata ATCC 2001 assessed as fungal growth inhibition by double dilution method; type: functional; in short: as §1
Clavispora lusitaniae = assay: Antifungal activity against Clavispora lusitaniae AR Bank # 398 assessed as fungal growth inhibition by double dilution method; type: functional; in short: as §1
[Candida] auris [12] = Antifungal activity against Candida auris AR Bank # 387 assessed as fungal growth inhibition by double dilution method; type: functional; conditions: Candidozyma auris; in short: as §1
[Candida] auris [13] = Antifungal activity against Candida auris AR Bank # 389 assessed as fungal growth inhibition by double dilution method; type: functional; conditions: Candidozyma auris; in short: as §1
Aspergillus terreus = assay: Antifungal activity against Aspergillus terreus ATCC MYA-3633 assessed as fungal growth inhibition by double dilution method; type: functional
Candida albicans [14] = assay: Antifungal activity against itraconazole/fluconazole resistant Candida albicans ATCC MYA-1003 assessed as fungal growth inhibition by double dilution method; type: functional; in short: as §2
Candida duobushaemulonii [15] = assay: Antifungal activity against Candida duobushaemulonii AR Bank # 391 assessed as fungal growth inhibition by double dilution method; type: functional; conditions: Candidozyma duobushaemuli; in short: as §1
[Candida] auris [16] = Antifungal activity against Candida auris AR Bank # 388 assessed as fungal growth inhibition by double dilution method; type: functional; conditions: Candidozyma auris; in short: as §1
[Candida] auris [17] = Antifungal activity against Candida auris AR Bank # 381 assessed as fungal growth inhibition by double dilution method; type: functional; conditions: Candidozyma auris; in short: as §1
[Candida] auris [18] = Antifungal activity against Candida auris AR Bank # 0384 assessed as fungal growth inhibition by double dilution method; type: functional; conditions: Candidozyma auris; in short: as §1
[Candida] auris [19] = Antifungal activity against Candida auris AR Bank # 382 assessed as fungal growth inhibition by double dilution method; type: functional; conditions: Candidozyma auris; in short: as §1
Saccharomyces cerevisiae [20] = assay: Antifungal activity against Saccharomyces cerevisiae AR Bank # 400 assessed as fungal growth inhibition by double dilution method; type: functional; in short: as §1
Aspergillus nidulans = assay: Antifungal activity against Aspergillus nidulans ATCC 38163 assessed as fungal growth inhibition by double dilution method; type: functional
Saccharomyces cerevisiae [21] = assay: Antifungal activity against Saccharomyces cerevisiae AR Bank # 399 assessed as fungal growth inhibition by double dilution method; type: functional; in short: as §1
[Candida] auris [22] = Antifungal activity against Candida auris AR Bank # 386 assessed as fungal growth inhibition by double dilution method; type: functional; conditions: Candidozyma auris; in short: as §1
[Candida] auris [23] = Antifungal activity against Candida auris AR Bank # 390 assessed as fungal growth inhibition by double dilution method; type: functional; conditions: Candidozyma auris; in short: as §1
Candida albicans [24] = assay: Antifungal activity against itraconazole/fluconazole susceptible Candida albicans ATCC MYA-2876 assessed as fungal growth inhibition by double dilution method; type: functional; in short: as §2
HepG2 = assay: Cytotoxicity against human HepG2 cells assessed as reduction in cell viability upto 31.3 microg/ml; type: toxicity, cell-based; conditions: dose < 31.3 µg/ml; in short: as §3
Aspergillus fumigatus [25] = assay: Antifungal activity against Aspergillus fumigatus NRRL 6113 assessed as fungal growth inhibition by double dilution method; type: functional
Pichia kudriavzevii [26] = assay: Antifungal activity against Pichia kudriavzevii AR Bank # 397 assessed as fungal growth inhibition by double dilution method; type: functional; in short: as §1
[Candida] auris [27] = Antifungal activity against Candida auris AR Bank # 384 assessed as fungal growth inhibition by double dilution method; type: functional; conditions: Candidozyma auris; in short: as §1
Candida albicans [28] = assay: Antifungal activity against Candida albicans ATCC 10231 assessed as fungal growth inhibition by double dilution method; type: functional; in short: as §1
Aspergillus flavus = assay: Antifungal activity against Aspergillus flavus ATCC MYA-3631 assessed as fungal growth inhibition by double dilution method; type: functional
[Candida] auris [29] = Antifungal activity against Candida auris AR Bank # 383 assessed as fungal growth inhibition by double dilution method; type: functional; conditions: Candidozyma auris; in short: as §1
Candida albicans [30] = assay: Antifungal activity against itraconazole/fluconazole resistant Candida albicans ATCC MYA-1237 assessed as fungal growth inhibition by double dilution method; type: functional; in short: as §2
[Candida] auris [31] = Antifungal activity against Candida auris AR Bank # 0390 assessed as fungal growth inhibition by double dilution method; type: functional; conditions: Candidozyma auris; in short: as §1
Aspergillus fumigatus [32] = assay: Antifungal activity against Aspergillus fumigatus NRRL 5109 assessed as fungal growth inhibition by double dilution method; type: functional
Candida albicans [33] = assay: Antifungal activity against itraconazole/fluconazole susceptible Candida albicans ATCC MYA-2310 assessed as fungal growth inhibition by double dilution method; type: functional; in short: as §2
J774.A1 = assay: Cytotoxicity against J774A.1 cells assessed as reduction in cell viability at 31.3 microg/ml; type: toxicity, cell-based; conditions: mouse, dose 31.3 µg/ml; in short: as §3
Candida albicans [34] = assay: Antibiofilm activity against Candida albicans ATCC 10231 assessed as reduction in biofilm production at 1.96 to 3.9 microg/ml by biofilm formation assay; type: functional, organism-based; conditions: dose 1.96-3.9 µg/ml

COc1ccc(NNC(=O)c2cnccn2)cc1
1.95 µg/mL: MIC ([Candida] auris [12]) | MIC (Candida albicans [14]) | MIC ([Candida] auris [17]) | MIC (Candida albicans [24]) | MIC (Candida albicans [33])
3.9 µg/mL: MIC (Nakaseomyces glabratus [7])
> 31.3 µg/mL: MIC (Aspergillus terreus) | MIC (Aspergillus flavus)
0.24 µg/mL: MIC ([Candida] haemuloni [8])
31.3 µg/mL: MIC (Aspergillus fumigatus [10]) | MIC (Aspergillus fumigatus [25]) | MIC (Aspergillus fumigatus [32])
0.98 µg/mL: MIC ([Candida] auris [2]) | MIC (Candida albicans [5]) | MIC (Candida albicans [6]) | MIC (Pichia kudriavzevii [9]) | MIC (Cryptococcus neoformans) | MIC (Kodamaea ohmeri) | MIC (Nakaseomyces glabratus [11]) | MIC (Clavispora lusitaniae) | MIC ([Candida] auris [13]) | MIC ([Candida] auris [16]) | MIC ([Candida] auris [19]) | MIC (Saccharomyces cerevisiae [20]) | MIC (Aspergillus nidulans) | MIC (Saccharomyces cerevisiae [21]) | MIC ([Candida] auris [23]) | MIC ([Candida] auris [27]) | MIC ([Candida] auris [29]) | MIC (Candida albicans [30])
0.49 µg/mL: MIC (Candida duobushaemulonii [1]) | MIC ([Candida] haemuloni [3]) | MIC (Candida duobushaemulonii [4]) | MIC (Candida duobushaemulonii [15]) | MIC ([Candida] auris [18]) | MIC ([Candida] auris [22]) | MIC (Pichia kudriavzevii [26]) | MIC (Candida albicans [28]) | MIC ([Candida] auris [31])
Non-Toxic: Activity (HEK293) | Activity (HepG2) | Activity (J774.A1)

O=C(NNc1cccc(Cl)c1)c1cnccn1
3.9 µg/mL: MIC (Candida albicans [5]) | MIC (Nakaseomyces glabratus [11])
≤ 0.06 µg/mL: MIC ([Candida] auris [22])
> 31.3 µg/mL: MIC (Aspergillus fumigatus [10]) | MIC (Aspergillus fumigatus [25]) | MIC (Aspergillus flavus) | MIC (Aspergillus fumigatus [32])
0.98 µg/mL: MIC (Aspergillus terreus) | MIC (Candida albicans [14]) | MIC (Saccharomyces cerevisiae [20]) | MIC (Aspergillus nidulans) | MIC (Saccharomyces cerevisiae [21]) | MIC ([Candida] auris [27]) | MIC (Candida albicans [30]) | MIC ([Candida] auris [31])
1.95 µg/mL: MIC (Candida albicans [6]) | MIC (Nakaseomyces glabratus [7]) | MIC ([Candida] auris [18]) | MIC (Candida albicans [24])
0.49 µg/mL: MIC (Clavispora lusitaniae) | MIC ([Candida] auris [17]) | MIC ([Candida] auris [23])
0.24 µg/mL: MIC ([Candida] auris [2]) | MIC ([Candida] haemuloni [3]) | MIC ([Candida] haemuloni [8]) | MIC (Pichia kudriavzevii [9]) | MIC (Cryptococcus neoformans) | MIC ([Candida] auris [12]) | MIC ([Candida] auris [13]) | MIC (Candida duobushaemulonii [15]) | MIC ([Candida] auris [16]) | MIC (Candida albicans [28]) | MIC ([Candida] auris [29])
0.12 µg/mL: MIC (Candida duobushaemulonii [1]) | MIC (Candida duobushaemulonii [4]) | MIC (Kodamaea ohmeri) | MIC ([Candida] auris [19]) | MIC (Pichia kudriavzevii [26])
7.8 µg/mL: MIC (Candida albicans [33])
Non-Toxic: Activity (HEK293) | Activity (HepG2) | Activity (J774.A1)

O=C(NNc1ccc(F)cc1)c1ccccn1
Non-Toxic: Activity (HEK293) | Activity (J774.A1)
0.24 µg/mL: MIC (Candida duobushaemulonii [1]) | MIC ([Candida] haemuloni [8]) | MIC (Cryptococcus neoformans) | MIC (Kodamaea ohmeri) | MIC (Pichia kudriavzevii [26])
3.9 µg/mL: MIC ([Candida] auris [18]) | MIC (Saccharomyces cerevisiae [21]) | MIC (Candida albicans [24]) | MIC ([Candida] auris [27])
1.95 µg/mL: MIC (Nakaseomyces glabratus [7]) | MIC (Nakaseomyces glabratus [11]) | MIC (Clavispora lusitaniae) | MIC (Aspergillus terreus) | MIC ([Candida] auris [19]) | MIC (Saccharomyces cerevisiae [20]) | MIC ([Candida] auris [29]) | MIC (Candida albicans [30]) | MIC (Candida albicans [33])
0.98 µg/mL: MIC ([Candida] auris [2]) | MIC (Candida albicans [5]) | MIC (Candida albicans [6]) | MIC ([Candida] auris [12]) | MIC ([Candida] auris [16]) | MIC ([Candida] auris [17]) | MIC ([Candida] auris [23]) | MIC ([Candida] auris [31])
0.49 µg/mL: MIC (Candida duobushaemulonii [4]) | MIC ([Candida] auris [13]) | MIC (Candida albicans [14]) | MIC (Candida duobushaemulonii [15]) | MIC (Aspergillus nidulans) | MIC ([Candida] auris [22])
0.12 µg/mL: MIC ([Candida] haemuloni [3]) | MIC (Pichia kudriavzevii [9]) | MIC (Candida albicans [28])
7.8 µg/mL: MIC (Aspergillus fumigatus [32])
15.6 µg/mL: MIC (Aspergillus fumigatus [25])
active: Activity (Candida albicans [34])
31.3 µg/mL: MIC (Aspergillus fumigatus [10]) | MIC (Aspergillus flavus)
